This is an account of results in ChEMBL document CHEMBL4382285, “Discovery of Novel Retigabine Derivatives as Potent KCNQ4 and KCNQ5 Channel Agonists with Improved Specificity” (ACS Med Chem Lett, 2019).

Holding throughout (format): cell-based
Series [1] deals with T1, Potassium voltage-gated channel subfamily KQT member 1 (Homo sapiens, UniProt P51787).
T1 sequence (P51787 whole entry): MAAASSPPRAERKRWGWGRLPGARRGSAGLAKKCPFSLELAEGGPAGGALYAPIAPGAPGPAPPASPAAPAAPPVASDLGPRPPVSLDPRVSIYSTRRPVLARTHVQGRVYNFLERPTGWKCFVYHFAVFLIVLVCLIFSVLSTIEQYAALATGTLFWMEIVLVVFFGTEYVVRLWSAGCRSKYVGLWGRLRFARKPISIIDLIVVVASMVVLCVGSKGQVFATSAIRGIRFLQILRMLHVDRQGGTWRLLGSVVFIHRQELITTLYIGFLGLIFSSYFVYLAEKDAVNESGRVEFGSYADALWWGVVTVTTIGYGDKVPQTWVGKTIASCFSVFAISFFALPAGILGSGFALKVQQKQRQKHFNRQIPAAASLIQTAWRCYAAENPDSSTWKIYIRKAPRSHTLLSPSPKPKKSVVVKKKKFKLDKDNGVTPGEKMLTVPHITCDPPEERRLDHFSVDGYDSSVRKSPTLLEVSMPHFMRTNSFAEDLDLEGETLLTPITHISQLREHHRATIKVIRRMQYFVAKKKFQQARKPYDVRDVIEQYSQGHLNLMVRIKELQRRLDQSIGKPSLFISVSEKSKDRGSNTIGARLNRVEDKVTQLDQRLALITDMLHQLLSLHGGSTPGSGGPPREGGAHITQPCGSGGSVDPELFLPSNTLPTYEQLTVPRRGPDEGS
As to the kind of experiment: Activity at human KCNQ1 expressed in CHOK1 cells assessed as ratio of amplitude of outward current in presence of test compound to amplitude of outward current in absence of test compound at 10 uM at +60 mV by whole cell patch clamp assay. In outline:
(§1)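 CHO-K1 cells individually transfected with a single KCNQ subtype; whole-cell voltage clamp. Held at −80 mV, stepped from −90 to +60 mV in 10 mV increments (1500 ms), then to −120 mV for 500 ms. Outward current at −10 or +60 mV measured before (I0) and after (I) 10 μM compound; I/I0 >1 counts as activation. More than four cells per compound.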

Series [2] addresses Potassium voltage-gated channel subfamily KQT member 5 (Homo sapiens, UniProt Q9NR82). Nature of the series: Activity at human KCNQ5 expressed in CHOK1 cells assessed as ratio of amplitude of outward current in presence of test compound to amplitude of outward current in absence of test compound at 10 uM at -10 mV by whole cell patch clamp assay. In outline:
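CHO-K1 cells expressing the channel, whole-cell voltage clamp, compound at 10 μM. Read-out is the outward current ratio I/I0 with and without compound, taken at −10 mV. I/I0 > 1 counts as activation and < 1 as inhibition. More than four cells per compound.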
A general note: Patch clamp records ionic current or voltage across a cell membrane.

The target of series [3] is Potassium voltage-gated channel subfamily KQT member 2 (Rattus norvegicus) (UniProt O88943). Nature of the series: Effect on voltage-dependent activation of rat KCNQ2 expressed in CHOK1 cells assessed as negative shift in current activation curve at 10 uM by whole cell patch clamp assay.
Sequence of Potassium voltage-gated channel subfamily KQT member 2 (Rattus norvegicus) (O88943 whole entry): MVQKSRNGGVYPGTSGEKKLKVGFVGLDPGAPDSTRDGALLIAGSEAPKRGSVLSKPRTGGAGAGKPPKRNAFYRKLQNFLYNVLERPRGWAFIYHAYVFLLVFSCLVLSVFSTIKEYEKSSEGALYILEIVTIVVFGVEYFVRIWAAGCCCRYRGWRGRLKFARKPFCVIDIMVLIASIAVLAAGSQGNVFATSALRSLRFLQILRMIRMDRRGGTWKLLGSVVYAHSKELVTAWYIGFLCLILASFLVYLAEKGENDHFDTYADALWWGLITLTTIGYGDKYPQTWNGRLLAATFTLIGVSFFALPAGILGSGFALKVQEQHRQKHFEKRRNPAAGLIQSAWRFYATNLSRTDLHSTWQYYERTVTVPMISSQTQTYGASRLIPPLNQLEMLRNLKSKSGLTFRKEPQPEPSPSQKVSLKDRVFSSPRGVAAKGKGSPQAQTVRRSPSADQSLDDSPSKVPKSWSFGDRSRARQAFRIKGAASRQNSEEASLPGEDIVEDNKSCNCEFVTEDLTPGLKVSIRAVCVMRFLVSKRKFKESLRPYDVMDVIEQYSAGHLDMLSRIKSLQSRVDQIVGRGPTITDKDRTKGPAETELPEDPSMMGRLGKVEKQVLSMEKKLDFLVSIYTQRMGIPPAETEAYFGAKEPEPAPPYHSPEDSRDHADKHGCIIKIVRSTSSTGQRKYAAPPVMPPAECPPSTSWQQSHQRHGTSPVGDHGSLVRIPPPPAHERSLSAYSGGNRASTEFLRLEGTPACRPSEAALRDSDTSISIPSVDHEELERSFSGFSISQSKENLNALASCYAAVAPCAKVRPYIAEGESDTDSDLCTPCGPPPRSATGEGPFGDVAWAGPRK
Series [4] concerns the target T2, Potassium voltage-gated channel subfamily KQT member 4 (Homo sapiens) (UniProt P56696).
T2 sequence (whole entry): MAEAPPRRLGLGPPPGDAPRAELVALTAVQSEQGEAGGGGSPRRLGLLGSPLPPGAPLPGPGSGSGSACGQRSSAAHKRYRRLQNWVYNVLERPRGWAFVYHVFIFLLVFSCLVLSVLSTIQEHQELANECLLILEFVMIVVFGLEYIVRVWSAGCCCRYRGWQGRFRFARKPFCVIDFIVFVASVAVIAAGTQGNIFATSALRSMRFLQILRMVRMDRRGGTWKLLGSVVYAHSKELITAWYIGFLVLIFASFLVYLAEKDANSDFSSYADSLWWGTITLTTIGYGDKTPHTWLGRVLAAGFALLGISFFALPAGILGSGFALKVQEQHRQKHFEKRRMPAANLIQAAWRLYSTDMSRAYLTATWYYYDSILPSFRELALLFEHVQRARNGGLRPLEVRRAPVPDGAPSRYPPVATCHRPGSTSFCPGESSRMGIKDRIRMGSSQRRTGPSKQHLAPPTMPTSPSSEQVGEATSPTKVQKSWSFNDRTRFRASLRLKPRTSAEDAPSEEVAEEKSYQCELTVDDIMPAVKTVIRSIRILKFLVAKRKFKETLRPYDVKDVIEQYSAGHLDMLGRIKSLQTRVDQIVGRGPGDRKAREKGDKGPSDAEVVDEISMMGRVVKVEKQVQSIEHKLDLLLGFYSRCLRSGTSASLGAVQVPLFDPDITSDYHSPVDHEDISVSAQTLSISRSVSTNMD
As to the kind of experiment: Activity at human KCNQ4 expressed in CHOK1 cells assessed as ratio of amplitude of outward current in presence of test compound to amplitude of outward current in absence of test compound at 10 uM at +60 mV by whole cell patch clamp assay. In outline:
as §1

Series [5] concerns the target T3, Potassium voltage-gated channel subfamily KQT member 3 (Rattus norvegicus) (UniProt O88944).
T3 sequence (whole entry): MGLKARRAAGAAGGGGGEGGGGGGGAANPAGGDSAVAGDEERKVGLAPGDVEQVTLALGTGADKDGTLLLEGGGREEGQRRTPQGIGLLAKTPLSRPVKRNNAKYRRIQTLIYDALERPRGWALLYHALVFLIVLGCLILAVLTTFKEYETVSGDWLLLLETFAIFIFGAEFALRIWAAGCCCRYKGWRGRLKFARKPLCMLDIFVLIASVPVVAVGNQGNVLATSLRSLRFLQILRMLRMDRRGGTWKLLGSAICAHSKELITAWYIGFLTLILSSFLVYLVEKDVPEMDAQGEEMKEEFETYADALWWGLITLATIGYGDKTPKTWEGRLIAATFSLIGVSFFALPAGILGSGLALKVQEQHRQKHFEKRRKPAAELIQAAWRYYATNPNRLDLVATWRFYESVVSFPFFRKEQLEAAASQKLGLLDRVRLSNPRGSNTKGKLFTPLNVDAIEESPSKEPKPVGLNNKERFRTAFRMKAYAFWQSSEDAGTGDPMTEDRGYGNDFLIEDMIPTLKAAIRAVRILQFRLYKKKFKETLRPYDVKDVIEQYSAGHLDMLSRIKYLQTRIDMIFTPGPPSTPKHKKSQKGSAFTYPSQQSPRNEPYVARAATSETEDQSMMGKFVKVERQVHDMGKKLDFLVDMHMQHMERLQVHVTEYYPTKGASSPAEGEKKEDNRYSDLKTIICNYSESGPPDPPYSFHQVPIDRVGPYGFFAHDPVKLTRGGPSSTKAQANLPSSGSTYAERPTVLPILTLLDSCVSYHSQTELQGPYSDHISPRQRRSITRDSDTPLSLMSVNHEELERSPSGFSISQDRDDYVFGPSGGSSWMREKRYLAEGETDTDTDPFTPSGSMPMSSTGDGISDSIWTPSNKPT
Nature of the series: Activity at rat KCNQ3 expressed in CHOK1 cells assessed as ratio of amplitude of outward current in presence of test compound to amplitude of outward current in absence of test compound at 10 uM at +60 mV by whole cell patch clamp assay. In outline: as §1

The source made the active and inactive calls. No cut-off for these calls is given here.

Sequence of Potassium voltage-gated channel subfamily KQT member 5 (Q9NR82 whole entry): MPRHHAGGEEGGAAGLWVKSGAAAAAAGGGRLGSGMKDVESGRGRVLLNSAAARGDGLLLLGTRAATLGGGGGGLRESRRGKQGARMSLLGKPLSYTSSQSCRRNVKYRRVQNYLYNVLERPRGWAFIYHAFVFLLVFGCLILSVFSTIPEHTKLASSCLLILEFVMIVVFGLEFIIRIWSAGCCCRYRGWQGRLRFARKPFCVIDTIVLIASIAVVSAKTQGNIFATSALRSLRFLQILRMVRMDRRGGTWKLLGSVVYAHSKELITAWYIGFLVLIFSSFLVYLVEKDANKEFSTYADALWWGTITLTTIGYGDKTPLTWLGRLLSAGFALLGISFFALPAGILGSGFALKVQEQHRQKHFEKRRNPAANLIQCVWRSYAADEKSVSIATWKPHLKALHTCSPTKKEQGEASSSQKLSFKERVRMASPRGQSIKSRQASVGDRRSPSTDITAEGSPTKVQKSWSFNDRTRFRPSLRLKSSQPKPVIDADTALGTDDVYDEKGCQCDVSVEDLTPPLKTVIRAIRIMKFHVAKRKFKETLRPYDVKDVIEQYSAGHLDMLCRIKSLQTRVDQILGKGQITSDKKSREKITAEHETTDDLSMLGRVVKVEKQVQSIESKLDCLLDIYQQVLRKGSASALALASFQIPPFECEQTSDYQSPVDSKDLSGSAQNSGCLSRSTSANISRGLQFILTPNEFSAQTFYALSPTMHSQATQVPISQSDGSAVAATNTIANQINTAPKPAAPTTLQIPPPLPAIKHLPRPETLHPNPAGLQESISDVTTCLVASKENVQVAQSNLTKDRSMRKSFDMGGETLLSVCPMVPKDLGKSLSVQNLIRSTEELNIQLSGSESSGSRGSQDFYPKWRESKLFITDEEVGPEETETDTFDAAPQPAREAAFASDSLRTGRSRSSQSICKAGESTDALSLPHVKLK

With `C#CCN(Cc1ccc(F)cc1)c1ccc(NC(=O)OCC)c(NC(=O)OCC)c1`, the Ratio in series [1] was determined as 1; in series [2], 3.2; in series [4], 6.6; in series [5] it was 1.7. Besides, the outcome in series [3] was inactive.
